# In ChEMBL document CHEMBL1141475 (Bioorg Med Chem Lett, 2008):
# Peptide text beside a SMILES is read from it.
# How the values were obtained:
# Mus musculus [1] = assay: Antinociceptive activity in mouse assessed as jumping latency at 5 ug, icv in presence of endomorphin-2 by hot plate test; assay type: functional
# In short: (§1)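 Mouse hot plate test with intracerebroventricular co-injection of endomorphin-2 (3 ug/animal) plus antagonist: naloxone at 5 ug/animal, or analog at 10 ug/animal. Rearing, paw-licking and jumping latencies were measured against saline controls and converted to %MPE = (t1 − t0)/(t2 − t0) × 100, with a 240 s cutoff.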
# Mus musculus [2] = assay: Antinociceptive activity in mouse assessed as paw licking latency at 5 ug, icv in presence of endomorphin-2 by hot plate test; assay type: functional; in short: as §1
# Mus musculus [3] = assay: Antinociceptive activity in mouse assessed as rearing latency at 5 ug, icv in presence of endomorphin-2 by hot plate test; assay type: functional; in short: as §1
# Mus musculus [4] = assay: Antinociceptive activity in mouse assessed as paw licking latency at 10 ug, icv in presence of endomorphin-2 by hot plate test; assay type: functional; in short: as §1
# Mus musculus [5] = assay: Antinociceptive activity in mouse assessed as rearing latency at 10 ug, icv in presence of endomorphin-2 by hot plate test; assay type: functional; in short: as §1
# Mus musculus [6] = assay: Antinociceptive activity in mouse assessed as jumping latency at 10 ug, icv in presence of endomorphin-2 by hot plate test; assay type: functional; in short: as §1
# Mu-type opioid receptor [7] = target: T1, Mu-type opioid receptor (Rattus norvegicus, UniProt P33535); assay: Displacement of [3H]naloxone from mu opioid receptor in rat brain membranes; assay type: cell membranes
# Mu-type opioid receptor [8] = target: T1, Mu-type opioid receptor; assay: Displacement of [3H]DAMGO from mu opioid receptor in rat brain membranes; assay type: cell membranes
# [9] = target: Delta-type opioid receptor (Rattus norvegicus, UniProt P33533); assay: Displacement of [3H]naltrindole from delta opioid receptor in rat brain membranes; assay type: cell membranes
# [10] = Selectivity for mu opioid receptor over delta opioid receptor in rat brain membranes; assay type: cell membranes
# [11] = target: Delta-type opioid receptor (Homo sapiens, UniProt P41143); assay: Antagonist activity at delta opioid receptor expressed in CHO cells assessed as release of intracellular calcium ions by aequorin luminescence-based calcium assay; assay type: functional, cell-based
# Mus musculus [12] = assay: Antinociceptive activity in mouse assessed as paw licking latency at 10 ug, icv by hot plate test; assay type: functional
# In short: (§2)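 Mice, single intracerebroventricular peptide injection; hot plate latencies recorded for rearing, paw licking and jumping. Control latencies (t0) taken after saline, test latencies (t1) after peptide. Expressed as %MPE = (t1 − t0)/(t2 − t0) × 100, with a cutoff time (t2) of 240 s.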
# Mus musculus [13] = assay: Antinociceptive activity in mouse assessed as rearing latency at 10 ug, icv by hot plate test; assay type: functional; in short: as §2
# Mus musculus [14] = assay: Antinociceptive activity in mouse assessed as jumping latency at 10 ug, icv by hot plate test; assay type: functional; in short: as §2
# T1 sequence (P33535 whole entry): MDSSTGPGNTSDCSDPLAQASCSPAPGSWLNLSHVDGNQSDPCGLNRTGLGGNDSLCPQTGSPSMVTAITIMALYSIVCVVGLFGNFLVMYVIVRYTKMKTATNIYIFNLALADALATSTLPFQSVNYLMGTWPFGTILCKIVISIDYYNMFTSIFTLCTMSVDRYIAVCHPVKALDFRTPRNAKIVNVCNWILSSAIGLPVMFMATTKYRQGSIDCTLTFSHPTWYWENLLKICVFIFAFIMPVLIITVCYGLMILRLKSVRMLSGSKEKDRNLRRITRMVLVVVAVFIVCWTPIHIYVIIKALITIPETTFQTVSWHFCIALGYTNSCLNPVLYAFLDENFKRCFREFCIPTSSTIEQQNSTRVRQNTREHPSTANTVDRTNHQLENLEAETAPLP
# Delta-type opioid receptor (Homo sapiens, UniProt P41143), sequence (P41143 whole entry): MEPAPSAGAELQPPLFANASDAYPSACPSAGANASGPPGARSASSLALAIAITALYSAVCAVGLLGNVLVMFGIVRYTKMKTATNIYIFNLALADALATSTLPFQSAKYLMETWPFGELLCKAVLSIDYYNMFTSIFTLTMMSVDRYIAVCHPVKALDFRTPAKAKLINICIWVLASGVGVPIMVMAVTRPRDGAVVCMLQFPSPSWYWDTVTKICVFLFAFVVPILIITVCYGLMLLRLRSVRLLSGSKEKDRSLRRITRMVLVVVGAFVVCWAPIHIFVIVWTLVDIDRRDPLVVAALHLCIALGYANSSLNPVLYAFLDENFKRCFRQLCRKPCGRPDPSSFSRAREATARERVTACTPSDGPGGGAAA
# Delta-type opioid receptor (Rattus norvegicus, UniProt P33533), sequence (P33533 whole entry): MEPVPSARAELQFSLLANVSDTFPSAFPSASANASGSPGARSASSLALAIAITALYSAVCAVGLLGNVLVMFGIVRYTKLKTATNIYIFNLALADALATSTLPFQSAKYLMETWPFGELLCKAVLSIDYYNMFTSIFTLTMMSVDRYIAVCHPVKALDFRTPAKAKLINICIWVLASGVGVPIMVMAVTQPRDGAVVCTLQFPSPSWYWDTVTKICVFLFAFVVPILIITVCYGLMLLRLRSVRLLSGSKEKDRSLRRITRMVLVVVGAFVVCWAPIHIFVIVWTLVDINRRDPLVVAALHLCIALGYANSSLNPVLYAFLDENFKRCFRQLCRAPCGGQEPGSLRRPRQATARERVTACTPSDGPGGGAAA
structure (smiles),measurement,setting,value
C=CCN1CC[C@]23c4c5ccc(O)c4O[C@H]2C(=O)CC[C@@]3(O)[C@H]1C5 [NALOXONE],MPE,Mus musculus [1],2.19%
same,MPE,Mus musculus [2],0.34%
same,MPE,Mus musculus [3],0.22%
NC(=O)[C@@H](Cc1ccc2ccccc2c1)NC(=O)[C@H](Cc1ccccc1)NC(=O)[C@@H]1CCCN1C(=O)[C@@H](N)Cc1ccc(O)cc1 (HELM PEPTIDE1{Y.P.F.[O=C([C@@H](Cc1ccc2ccccc2c1)N[*:1])[*:2]].[am]}$$$$V2.0),MPE,Mus musculus [4],2.94%
same,MPE,Mus musculus [5],5.26%
same,MPE,Mus musculus [6],17.9%
same,IC50,Mu-type opioid receptor [7],19.5 nM
Cc1cc(O)cc(C)c1C[C@H](N)C(=O)N(C)CC(=O)N[C@@H](Cc1ccccc1)C(=O)N[C@H](Cc1ccc2ccccc2c1)C(N)=O (HELM PEPTIDE1{[Cc1cc(O)cc(C)c1C[C@H](N)C(=O)[*:2]].[Sar].F.[O=C([C@@H](Cc1ccc2ccccc2c1)N[*:1])[*:2]].[am]}$$$$V2.0),MPE,Mus musculus [4],1.89%
same,MPE,Mus musculus [5],3.63%
same,MPE,Mus musculus [6],11.5%
same,IC50,Mu-type opioid receptor [8],0.01 nM
same,IC50,[9],> 10000 nM
same,IC50,[10],> 10000 nM
same,EC50,[11],> 1000 nM
same,MPE,Mus musculus [12],0.04%
same,MPE,Mus musculus [13],0.09%
same,MPE,Mus musculus [14],1.42%
CN(CC(=O)N[C@@H](Cc1ccccc1)C(=O)N[C@H](Cc1ccc2ccccc2c1)C(N)=O)C(=O)[C@@H](N)Cc1ccc(O)cc1,IC50,Mu-type opioid receptor [8],1560 nM
same,IC50,[9],> 10000 nM
same,IC50,[10],> 6.41 nM
same,EC50,[11],> 1000 nM
Cc1cc(O)cc(C)c1C[C@H](N)C(=O)N1CCC[C@H]1C(=O)N[C@@H](Cc1ccccc1)C(=O)N[C@H](Cc1ccc2ccccc2c1)C(N)=O (HELM PEPTIDE1{[Cc1cc(O)cc(C)c1C[C@H](N)C(=O)[*:2]].P.F.[O=C([C@@H](Cc1ccc2ccccc2c1)N[*:1])[*:2]].[am]}$$$$V2.0),MPE,Mus musculus [4],0.26%
same,MPE,Mus musculus [5],0.13%
same,MPE,Mus musculus [6],2.26%
same,IC50,Mu-type opioid receptor [8],1.52 nM
same,IC50,[10],5.09 nM
same,MPE,Mus musculus [12],0.09%
same,MPE,Mus musculus [13],0.18%
